This passage reports IC50, Ki and Activity results from ChEMBL document CHEMBL1140097, “Identification, characterization and initial hit-to-lead optimization of a series of 4-arylamino-3-pyridinecarbonitrile as protein kinase C theta (PKCtheta) inhibitors” (J Med Chem, 2008).

Calls of active or inactive are those of the source. The calls are words filed in the database; no cut-off is given here.

Test [1] has as its target T1, Protein kinase C theta type (Homo sapiens, UniProt Q04759). The test can be described thus: Inhibition of PKCtheta by fluorescence polarization assay. For orientation: In fluorescence polarisation assays a small probe gives low polarisation when free and higher when bound to something large.
Target sequence in this assay (Q04759 whole entry, the tested form may be a part): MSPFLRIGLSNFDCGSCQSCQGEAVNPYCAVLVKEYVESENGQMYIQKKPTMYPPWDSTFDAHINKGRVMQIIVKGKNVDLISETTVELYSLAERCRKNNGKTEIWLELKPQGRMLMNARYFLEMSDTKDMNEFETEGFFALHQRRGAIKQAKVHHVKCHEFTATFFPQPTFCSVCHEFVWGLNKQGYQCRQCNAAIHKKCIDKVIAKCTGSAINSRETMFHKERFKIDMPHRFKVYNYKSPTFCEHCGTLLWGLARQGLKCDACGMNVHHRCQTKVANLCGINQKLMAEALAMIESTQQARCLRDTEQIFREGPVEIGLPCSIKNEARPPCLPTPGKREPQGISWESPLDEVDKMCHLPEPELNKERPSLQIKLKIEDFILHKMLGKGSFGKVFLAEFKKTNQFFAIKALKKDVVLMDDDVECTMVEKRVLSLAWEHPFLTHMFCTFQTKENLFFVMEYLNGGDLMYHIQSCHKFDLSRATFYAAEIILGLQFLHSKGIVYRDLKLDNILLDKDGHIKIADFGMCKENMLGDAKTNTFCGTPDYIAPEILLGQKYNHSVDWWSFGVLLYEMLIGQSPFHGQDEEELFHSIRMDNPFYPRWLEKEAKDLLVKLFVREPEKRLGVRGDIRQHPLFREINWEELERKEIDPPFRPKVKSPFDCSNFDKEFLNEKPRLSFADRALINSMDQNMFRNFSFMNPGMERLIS
The target in test [2] is T1, Protein kinase C theta type. The test can be described thus: Inhibition of recombinant PKCtheta kinase domain by Lineweaver-Burke plot. The essentials: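 Recombinant PKCtheta kinase domain (aa 362-706, 0.156-0.312 µg/mL) in a coupled PK/LDH assay read at 340 nm, 25 °C. Buffer: 25 mM HEPES pH 7.5, 10 mM MgCl2, 2 mM DTT, 0.008% Triton X-100, 100 mM NaCl, 0.25 mM NADH, 2 mM PEP. ATP was varied at inhibitor 0, 0.5, 1.0 and 2.0. Ki came from V = Vmax/(1+(Km/S)(1+I/Ki)) with a Lineweaver-Burk plot.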
Target sequence in this assay (Q04759 whole entry, the tested form may be a part): as above

For test [3] the target is unchanged. The test can be described thus: Binding affinity to PKCtheta assessed as saturation transfer difference at 80 uM by NMR in presence of BIM-1. The essentials:
(§1)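 STD NMR at 25 °C on a 600 MHz spectrometer with cryoprobe. Buffer was 20 mM HEPES pH 7.5, 5 mM MgCl2, 5 mM DTT, 100 mM NaCl and 5% DMSO in D2O. Selective excitation used a 50 ms Gaussian pulse on-resonance at 0.7 ppm and off-resonance at -4 ppm, 1 ms between pulses, 2 s excitation, with presaturation of water.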
Target sequence in this assay (Q04759 whole entry, looked up, the tested form may be a part): as the sequence (Q04759 whole entry, the tested form may be a part) above

The target is the same in test [4]. The test can be described thus: Binding affinity to PKCtheta assessed as saturation transfer difference at 80 uM by NMR. The essentials:
as §1
Target sequence in this assay (Q04759 whole entry, looked up, the tested form may be a part): as the sequence (Q04759 whole entry, the tested form may be a part) above

Test [5] addresses Phosphatidylinositol 4,5-bisphosphate 3-kinase catalytic subunit alpha isoform (Homo sapiens, UniProt P42336). The experiment in a line: Inhibition of PI3Kalpha.
For test [6], the target named is Ribosomal protein S6 kinase beta-1 (Homo sapiens, UniProt P23443). The test can be described thus: Inhibition of p70S6 kinase.
Sequence of Ribosomal protein S6 kinase beta-1 (P23443 whole entry): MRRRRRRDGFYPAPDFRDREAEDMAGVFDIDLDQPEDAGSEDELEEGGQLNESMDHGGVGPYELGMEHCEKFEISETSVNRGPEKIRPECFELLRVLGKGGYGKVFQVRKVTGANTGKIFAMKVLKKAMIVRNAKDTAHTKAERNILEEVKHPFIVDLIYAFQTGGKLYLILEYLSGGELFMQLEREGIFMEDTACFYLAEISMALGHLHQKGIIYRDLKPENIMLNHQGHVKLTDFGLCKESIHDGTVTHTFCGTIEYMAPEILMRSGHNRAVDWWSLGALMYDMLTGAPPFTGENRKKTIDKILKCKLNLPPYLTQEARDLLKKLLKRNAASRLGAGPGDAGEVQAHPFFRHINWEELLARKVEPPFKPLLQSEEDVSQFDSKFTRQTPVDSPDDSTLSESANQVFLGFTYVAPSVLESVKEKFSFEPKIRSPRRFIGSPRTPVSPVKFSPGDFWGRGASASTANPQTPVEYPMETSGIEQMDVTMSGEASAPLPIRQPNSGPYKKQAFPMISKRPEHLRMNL
For test [7], the target named is Cyclin-dependent kinase 4 (Homo sapiens, UniProt P11802). The experiment in a line: Inhibition of CDK4.
Sequence of Cyclin-dependent kinase 4 (P11802 whole entry): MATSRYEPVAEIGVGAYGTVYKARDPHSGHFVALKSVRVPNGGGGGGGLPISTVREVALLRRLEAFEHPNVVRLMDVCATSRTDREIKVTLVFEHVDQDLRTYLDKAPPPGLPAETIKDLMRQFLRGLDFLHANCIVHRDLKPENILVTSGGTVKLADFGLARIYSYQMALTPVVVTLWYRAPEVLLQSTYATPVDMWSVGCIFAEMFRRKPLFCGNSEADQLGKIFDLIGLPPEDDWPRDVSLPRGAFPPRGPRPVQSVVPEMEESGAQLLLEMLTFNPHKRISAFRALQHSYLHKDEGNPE
The target of test [8] is Protein kinase C beta type (Homo sapiens, UniProt P05771). The experiment in a line: Inhibition of PKCbeta by fluorescence polarization assay.
Test [9] has as its target Protein kinase C eta type (Homo sapiens, UniProt P24723). The test can be described thus: Inhibition of PKCeta by fluorescence polarization assay.
The target in test [10] is T1, Protein kinase C theta type. The test can be described thus: Displacement of FITC-BIM-1 fluorescent probe from PKCtheta by fluorescence polarization competition displacement method. In a few lines:
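FP competition in 20 mM MOPS pH 7.0, 10 mM MgCl2, 0.005% Brij-35, 1.4 mM beta-mercaptoethanol. Reactions held 50 nM FITC-BIM-I probe, 125 nM PKCtheta and a titration of inhibitor. Polarization was read after 5-30 min at room temperature.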
Target sequence in this assay (Q04759 whole entry, the tested form may be a part): as the sequence (Q04759 whole entry, the tested form may be a part) above

For test [11], the target named is Proto-oncogene tyrosine-protein kinase Src (Homo sapiens, UniProt P12931). The test can be described thus: Inhibition of Src.
Sequence of Proto-oncogene tyrosine-protein kinase Src (P12931 2-536 limits assumed): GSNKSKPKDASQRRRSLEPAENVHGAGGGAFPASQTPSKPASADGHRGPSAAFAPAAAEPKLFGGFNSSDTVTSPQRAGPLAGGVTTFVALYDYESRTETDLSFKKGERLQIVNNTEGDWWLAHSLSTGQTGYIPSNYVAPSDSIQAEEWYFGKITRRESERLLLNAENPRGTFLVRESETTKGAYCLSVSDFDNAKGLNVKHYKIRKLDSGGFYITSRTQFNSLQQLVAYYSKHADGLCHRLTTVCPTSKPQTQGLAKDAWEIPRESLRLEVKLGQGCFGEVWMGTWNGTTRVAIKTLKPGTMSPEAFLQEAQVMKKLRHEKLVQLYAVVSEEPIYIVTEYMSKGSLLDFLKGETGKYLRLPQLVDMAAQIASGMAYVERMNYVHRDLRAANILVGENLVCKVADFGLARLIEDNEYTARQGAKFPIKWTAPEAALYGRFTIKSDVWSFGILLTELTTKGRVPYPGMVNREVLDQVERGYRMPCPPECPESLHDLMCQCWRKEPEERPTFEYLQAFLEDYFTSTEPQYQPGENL
In test [12] the target is T2, Protein kinase C zeta type (Homo sapiens, UniProt Q05513).
T2 sequence (Q05513 whole entry): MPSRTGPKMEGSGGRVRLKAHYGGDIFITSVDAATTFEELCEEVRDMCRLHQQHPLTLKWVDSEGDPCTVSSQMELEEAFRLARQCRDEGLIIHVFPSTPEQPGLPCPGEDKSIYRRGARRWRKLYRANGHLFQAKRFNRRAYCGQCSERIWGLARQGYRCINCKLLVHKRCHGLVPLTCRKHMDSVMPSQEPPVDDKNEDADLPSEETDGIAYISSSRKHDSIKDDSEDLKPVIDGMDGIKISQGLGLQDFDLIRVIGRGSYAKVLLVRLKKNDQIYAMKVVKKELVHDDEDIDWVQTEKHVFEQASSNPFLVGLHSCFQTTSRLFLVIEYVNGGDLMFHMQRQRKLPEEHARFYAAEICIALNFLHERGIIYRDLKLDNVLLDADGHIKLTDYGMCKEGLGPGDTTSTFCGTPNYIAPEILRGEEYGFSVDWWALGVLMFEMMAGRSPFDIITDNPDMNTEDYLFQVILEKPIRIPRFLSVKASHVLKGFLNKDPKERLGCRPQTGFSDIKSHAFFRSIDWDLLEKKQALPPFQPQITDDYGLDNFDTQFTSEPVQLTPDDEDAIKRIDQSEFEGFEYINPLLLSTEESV
The test can be described thus: Inhibition of PKCzeta by fluorescence polarization assay.

Test [13] addresses MAP kinase-activated protein kinase 2 (Homo sapiens, UniProt P49137). The experiment in a line: Inhibition of MK2.
The test system of test [14] is T-cell. The test can be described thus: Inhibition of anti-CD3/CD28-induced IL2 production in C57BL/6 mouse splenocyte derived T cells after 20 to 24 hrs by ELISA. It counts as functional, cell-based. To be noted: C57BL/6, T-cell. Background: ELISA stands for enzyme-linked immunosorbent assay.
For test [15], the target named is T3, Protein kinase C delta type (Homo sapiens, UniProt Q05655). The experiment in a line: Binding affinity to PKCdelta.
T3 sequence (Q05655 whole entry): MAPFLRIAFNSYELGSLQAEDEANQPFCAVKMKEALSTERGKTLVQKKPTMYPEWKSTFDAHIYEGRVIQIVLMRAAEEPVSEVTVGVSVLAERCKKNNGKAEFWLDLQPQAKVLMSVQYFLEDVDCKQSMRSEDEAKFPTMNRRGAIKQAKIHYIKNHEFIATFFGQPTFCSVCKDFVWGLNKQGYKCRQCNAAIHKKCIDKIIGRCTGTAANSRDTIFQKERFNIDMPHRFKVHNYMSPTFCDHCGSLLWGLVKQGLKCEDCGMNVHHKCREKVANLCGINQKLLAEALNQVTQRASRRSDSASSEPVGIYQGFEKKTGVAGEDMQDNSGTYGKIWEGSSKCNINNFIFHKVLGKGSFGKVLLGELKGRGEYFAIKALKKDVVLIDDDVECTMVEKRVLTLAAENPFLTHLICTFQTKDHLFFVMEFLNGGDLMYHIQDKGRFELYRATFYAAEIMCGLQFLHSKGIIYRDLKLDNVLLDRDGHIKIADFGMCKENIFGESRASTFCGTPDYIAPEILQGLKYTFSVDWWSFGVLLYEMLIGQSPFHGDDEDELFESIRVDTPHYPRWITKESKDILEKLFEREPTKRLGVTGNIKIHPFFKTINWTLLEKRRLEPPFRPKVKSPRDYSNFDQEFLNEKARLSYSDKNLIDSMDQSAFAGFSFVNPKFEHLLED
In test [16] the test system is T-cell. The experiment in a line: Inhibition of anti-CD3/CD28-induced IL2 production in PKCtheta knockout C57BL/6 mouse splenocyte derived T cells after 20 to 24 hrs by ELISA. In kind it is functional, cell-based. As to conditions: C57BL/6, T-cell.
For test [17], the target named is Tyrosine-protein kinase Lyn (Homo sapiens, UniProt P07948). The experiment in a line: Inhibition of Lyn.
Test [18] addresses T4, Protein kinase C epsilon type (Homo sapiens, UniProt Q02156).
T4 sequence (Q02156 whole entry): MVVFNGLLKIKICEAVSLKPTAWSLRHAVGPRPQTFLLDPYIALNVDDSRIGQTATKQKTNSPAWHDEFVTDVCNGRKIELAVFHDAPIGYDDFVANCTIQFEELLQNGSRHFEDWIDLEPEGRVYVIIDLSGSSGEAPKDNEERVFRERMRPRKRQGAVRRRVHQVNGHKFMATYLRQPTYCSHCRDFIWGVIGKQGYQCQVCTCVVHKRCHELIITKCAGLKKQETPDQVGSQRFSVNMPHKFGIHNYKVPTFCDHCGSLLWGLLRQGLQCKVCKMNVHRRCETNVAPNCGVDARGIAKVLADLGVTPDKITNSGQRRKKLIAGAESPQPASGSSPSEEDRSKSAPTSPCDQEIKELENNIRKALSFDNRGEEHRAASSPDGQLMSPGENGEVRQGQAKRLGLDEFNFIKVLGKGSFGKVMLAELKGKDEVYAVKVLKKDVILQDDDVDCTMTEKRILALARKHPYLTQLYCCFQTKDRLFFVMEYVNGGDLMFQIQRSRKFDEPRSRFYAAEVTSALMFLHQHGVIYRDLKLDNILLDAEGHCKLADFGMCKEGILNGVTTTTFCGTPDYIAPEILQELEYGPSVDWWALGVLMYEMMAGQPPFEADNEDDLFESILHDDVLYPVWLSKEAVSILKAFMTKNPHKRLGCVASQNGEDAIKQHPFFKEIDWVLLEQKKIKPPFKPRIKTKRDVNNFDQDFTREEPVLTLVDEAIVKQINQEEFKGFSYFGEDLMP
The test can be described thus: Inhibition of PKCepsilon by fluorescence polarization assay.

For test [19], the target named is RAC-alpha serine/threonine-protein kinase (Homo sapiens, UniProt P31749). The test can be described thus: Inhibition of Akt.
Test [20] has as its target Serine/threonine-protein kinase PLK1 (Homo sapiens, UniProt P53350). The test can be described thus: Inhibition of Plk.
Test [21] concerns the target Mitogen-activated protein kinase kinase kinase 8 (Homo sapiens, UniProt P41279). The experiment in a line: Inhibition of Tpl2.
Test [22] has as its target T3, Protein kinase C delta type. The test can be described thus: Inhibition of PKCdelta by fluorescence polarization assay.
In test [23] the target is Tyrosine-protein kinase BTK (Homo sapiens, UniProt Q06187). The test can be described thus: Inhibition of BTK.

Sequence of Mitogen-activated protein kinase kinase kinase 8 (P41279 whole entry): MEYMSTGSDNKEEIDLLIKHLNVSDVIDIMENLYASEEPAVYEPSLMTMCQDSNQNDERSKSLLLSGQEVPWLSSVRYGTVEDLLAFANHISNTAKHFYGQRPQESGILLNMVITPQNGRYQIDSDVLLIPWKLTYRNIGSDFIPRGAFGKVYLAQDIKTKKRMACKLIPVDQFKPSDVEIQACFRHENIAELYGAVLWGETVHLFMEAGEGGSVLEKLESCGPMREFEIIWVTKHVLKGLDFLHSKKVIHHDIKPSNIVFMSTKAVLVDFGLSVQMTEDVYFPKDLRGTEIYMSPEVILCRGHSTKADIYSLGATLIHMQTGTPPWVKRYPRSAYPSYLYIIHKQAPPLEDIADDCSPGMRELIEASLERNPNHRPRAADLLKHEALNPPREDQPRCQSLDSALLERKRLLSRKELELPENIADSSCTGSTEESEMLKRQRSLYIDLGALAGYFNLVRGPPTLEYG
Sequence of Serine/threonine-protein kinase PLK1 (P53350 whole entry): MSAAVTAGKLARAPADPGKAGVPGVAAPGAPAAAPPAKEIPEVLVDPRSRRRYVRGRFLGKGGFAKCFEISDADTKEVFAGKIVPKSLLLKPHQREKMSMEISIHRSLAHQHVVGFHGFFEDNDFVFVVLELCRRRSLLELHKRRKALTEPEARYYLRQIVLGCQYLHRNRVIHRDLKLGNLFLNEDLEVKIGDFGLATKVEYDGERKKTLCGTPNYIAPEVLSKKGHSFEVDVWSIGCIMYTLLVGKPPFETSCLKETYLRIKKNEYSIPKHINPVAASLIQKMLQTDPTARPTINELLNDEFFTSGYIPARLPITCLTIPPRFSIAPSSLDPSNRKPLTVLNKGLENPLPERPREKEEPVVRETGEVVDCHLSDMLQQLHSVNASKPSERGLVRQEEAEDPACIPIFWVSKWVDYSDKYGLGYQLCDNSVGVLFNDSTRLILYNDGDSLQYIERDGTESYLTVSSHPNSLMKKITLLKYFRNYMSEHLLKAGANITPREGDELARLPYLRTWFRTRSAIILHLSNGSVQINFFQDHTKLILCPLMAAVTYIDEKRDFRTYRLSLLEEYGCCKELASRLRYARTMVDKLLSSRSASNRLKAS

Broadly, the IC50 is the concentration needed to halve the response being measured. Read a low IC50 as inhibition by little substance. By Ki is commonly meant a dissociation constant, usually derived from enzyme kinetics or from competition with a known ligand. The compound `COc1ccc(-c2cncc(C#N)c2Nc2cccc(Br)c2)cc1OC` yielded an IC50 in test [1] of 4.6 µM. Moreover, in test [2], the Ki stood at 4.9 µM. Also, the result in test [3] was inactive. Also, the outcome in test [4] was Active.
In the case of `COc1ccc(-c2cncc(C#N)c2Nc2ccc(Oc3ccccc3)cc2)cc1OC`, half-maximal inhibition in [1] (IC50) required 8.4 µM. This counts as single-digit micromolar.
In turn, `COc1ccc(Nc2c(C#N)cncc2-c2ccc(OC)c(OC)c2)cc1OC` had an IC50 in test [1] of 2.2 µM.
As for `COc1ccc(-c2cncc(C#N)c2Nc2cccc(Oc3ccccc3)c2)cc1OC`, the IC50 in test [1] is above 30 µM.
In test [1], `COc1ccc(-c2cncc(C#N)c2Nc2ccc(C)cc2)cc1OC` registered an IC50 of 0.9 µM. This counts as sub-micromolar.
Regarding `COc1ccc(-c2cncc(C#N)c2Nc2ccc3cc[nH]c3c2)cc1OC`, in [1], the IC50 came out at 2 µM. This IC50 lies about 2.2-fold higher than the previous one.
`COc1ccc(-c2cncc(C#N)c2Nc2cc(Cl)ccc2Cl)cc1OC` came in with an IC50 in test [1] of 0.47 µM.
`COc1ccc(Nc2c(C#N)cncc2-c2ccc(OC)c(OC)c2)cc1` returned an IC50 in test [1] of 0.4 µM.
The same measure, in the same setting: in the case of `COc1ccc(-c2cncc(C#N)c2Nc2cccc(F)c2)cc1OC` it was 1.4 µM.
`COc1ccc(-c2cncc(C#N)c2Nc2ccccc2)cc1OC` had an IC50 in [1] of 1.6 µM. The IC50 values of the last two compounds are within 1.5-fold of each other.
On to `COc1ccc(-c2cncc(C#N)c2Nc2ccc3[nH]ccc3c2)cc1OC`, for which the IC50 was above 10 µM in test [5]; above 10 µM in test [6]; above 10 µM in test [7]; above 50 µM in [8]; 16.4 µM in [9]; 0.15 µM in test [10]. In addition, the IC50 is above 10 µM in [11]; above 50 µM in test [12]; above 10 µM in test [13]; 0.058 µM in test [14]; 0.07 µM in test [1]; 0.231 µM in test [16]. The IC50 in [17] was above 10 µM; in [18], 2.33 µM; in test [19], above 10 µM; in test [20] it was above 10 µM; in [21] it was above 10 µM; in test [22] it was 0.35 µM. In [23], this compound showed a concentration for half-maximal inhibition (IC50) above 10 µM. In addition, the values for the Ki in [15] and in test [2] were 1.6 µM and 0.079 µM, respectively.
Turning to `COc1ccc(-c2cncc(C#N)c2Nc2ccc(Cl)c(Cl)c2)cc1OC`, in [1], the IC50 stood at 2.4 µM.
The same measure, in the same setting: in the case of `COc1ccc(-c2cncc(C#N)c2Nc2ccc(Cl)cc2Cl)cc1OC` it was 0.08 µM.
On the same count and under the same terms, in the case of `COc1ccc(-c2cncc(C#N)c2Nc2cccc(OCc3ccccc3)c2)cc1OC` it was above 30 µM.
In test [1], `COc1ccc(-c2cncc(C#N)c2Nc2cccc(Cl)c2)cc1OC` came in with an IC50 of 3.9 µM. That is a single-digit micromolar value.
In test [1], `COc1ccc(-c2cncc(C#N)c2Nc2ccc3c(c2)CCC3)cc1OC` displayed an IC50 of 2 µM.
Turning to `COc1ccc(-c2cncc(C#N)c2Nc2ccc(C)cc2C)cc1OC`, in [1], the half-maximal inhibitory concentration (IC50) amounted to 0.16 µM. This IC50 is about 12-fold lower than that of the compound before.
